Bioassay records deposited in PubChem BioAssay by several laboratories.
Most compounds without a hit are left out; they make up all but 2.1% or so of the library.
CXCR6 block – inhibitors of human CXCR6 receptor; 360,000 tested, 0.36% active; CHO-K1 PathHunter CXCR6 beta-arrestin, luminescence; inhibition, % at 20 µM; in the data active means inhibition above about 34%, passing the limit was not always enough;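 further: antagonist mode with CXCL16 agonist at 10 nM final; 0% = 10 nM CXCL16 with DMSO and 100% = unstimulated wells without agonist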
APJ antag – antagonists of human APJ apelin receptor. inhibition, % at 20 µM. CHO-K1 APJ beta-arrestin complementation, luminescence. 330,000 tested, 0.32% active;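 active means inhibition above about 40% at 20 µM, limit read from the data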;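 further: cells challenged with 10 nM apelin-13 agonist together with compound; plate controls were apelin-13 plus DMSO wells for no effect and DMSO wells lacking apelin-13 for full effect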
CCR6 antagonist – CCR6 (human) receptor antagonism; P51684; CHO-K1 CCR6 PathHunter beta-arrestin, luminescence, CCL20-stimulated; inhibition, % at 20 µM; 340,000 tested, 0.49% active;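 active means compounds whose inhibition of the agonist-driven luminescence signal at 20 µM reaches about 50%, limit read from the data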;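 further: cells stimulated with CCL20 at 14 nM final; plate controls were DMSO with CCL20 for no effect and DMSO without agonist for full effect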
APJ ag – activates the human apelin receptor APJ. P35414. CHO-K1 APJ PathHunter beta-arrestin, luminescence; 0% DMSO wells, 100% apelin. activation, % at 20 µM. 330,000 tested, 0.11% active;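 active means activation more than six SD over the plate average, tested at 20 µM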;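 further: 0% = DMSO alone and 100% = apelin-13 at 10 nM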
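Test system: CHO-K1 APJ beta-arrestin complementation cell line | Compound: Single test compound dose, 20 µM final, 1% DMSO | Incubation: Compound 90 min 25 °C, reagent 1 h | Measured by: beta-gal luminescence | Read-out basis: APJ–arrestin association signal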
m5-HT2A agonist – mouse HTR2A agonism via beta-arrestin recruitment. activation, % at 7.6 µM. CHO-K1 mHTR2A beta-arrestin complementation, luminescence; percent of 30 µM serotonin response. P35363. 360,000 tested, 0.66% active;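 active means activation above a run cutoff, the mean activation of all tested compounds plus 3 SD, cut at about 14% in these data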;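 further: 0% = plate median of compound wells and 100% = 30 µM serotonin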
EBI2 block – EBI2 (human) antagonism | 360,000 tested, 0.81% active | P32249 | EBI2 beta-arrestin recruitment, luminescence, 7a,25-OHC stimulated | inhibition, % at 5 µM | AID 651636; in the data active means inhibition above about 38%;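 further: enzyme fragment complementation signal reports receptor beta-arrestin coupling in cells; 0% = agonist plus DMSO wells and 100% = wells without agonist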
Target sequence (P32249 whole entry, looked up, the tested form may be a part): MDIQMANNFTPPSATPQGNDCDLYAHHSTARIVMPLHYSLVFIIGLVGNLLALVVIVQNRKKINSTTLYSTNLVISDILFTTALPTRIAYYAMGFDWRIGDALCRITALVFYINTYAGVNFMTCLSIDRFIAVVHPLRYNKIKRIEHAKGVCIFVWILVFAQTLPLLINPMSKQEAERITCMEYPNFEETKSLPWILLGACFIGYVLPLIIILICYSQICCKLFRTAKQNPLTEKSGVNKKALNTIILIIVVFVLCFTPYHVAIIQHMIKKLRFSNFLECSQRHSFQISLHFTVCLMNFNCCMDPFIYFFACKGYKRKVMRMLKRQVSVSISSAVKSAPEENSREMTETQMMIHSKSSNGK
CXCR6 confirm – CXCR6 antagonism confirmation, single concentration; CHO-K1 CXCR6 PathHunter beta-arrestin, luminescence; AID 602409; 700 tested, 65% active; inhibition, % at 20 µM; shares compounds with CXCR6 block;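 active means mean inhibition over four retests above 40%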;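 further: receptor stimulated with 10 nM CXCL16 agonist; beta-galactosidase fragment complementation upon beta-arrestin recruitment to receptor; plate controls were CXCL16 plus DMSO for no effect and DMSO without CXCL16 for full effect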
MOR ag counter – activates human mu opioid receptor in HTR2A counterscreen; shares compounds with m5-HT2A agonist; U2OS OPRM1 beta-arrestin PathHunter, luminescence; DMSO 0%, DAMGO 9.3 µM 100%; activation, % at 9.3 µM; 2,300 tested, 5.3% active; AID 624380;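 active means mean activation above the mean of DMSO-only wells plus 3 SD, cut at about 0.5% in these data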
Target sequence (P35372 whole entry, looked up): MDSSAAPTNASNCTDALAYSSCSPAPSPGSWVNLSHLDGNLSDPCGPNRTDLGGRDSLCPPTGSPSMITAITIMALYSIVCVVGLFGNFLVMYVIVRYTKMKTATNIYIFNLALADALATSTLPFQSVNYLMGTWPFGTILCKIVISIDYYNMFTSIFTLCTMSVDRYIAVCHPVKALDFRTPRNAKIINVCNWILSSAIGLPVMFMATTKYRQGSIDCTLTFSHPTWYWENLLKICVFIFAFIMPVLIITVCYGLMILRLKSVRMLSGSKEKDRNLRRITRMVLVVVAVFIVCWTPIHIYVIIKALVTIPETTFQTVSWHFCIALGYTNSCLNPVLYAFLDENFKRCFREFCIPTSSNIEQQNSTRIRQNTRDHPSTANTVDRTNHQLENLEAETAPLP
m5-HT2A ag conf – confirmation of mouse HTR2A serotonin receptor agonists. shares compounds with m5-HT2A agonist. CHO-K1 PathHunter beta-arrestin recruitment, luminescence; DMSO 0%, 30 µM serotonin 100%. activation, % at 7.6 µM. 2,300 tested, 19% active. AID 624381;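 active means mean activation across triplicates above the hit threshold derived in the original primary screen, cut at about 15% in these data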
EBI2 antag conf – EBI2 (human) antagonism, single concentration confirmation; 2,400 tested, 29% active; inhibition, % at 5 µM; AID 651997; shares compounds with EBI2 block; EBI2 beta-arrestin luminescence, 7a,25-OHC antagonism;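 active means inhibition of at least 50%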
EBI2 ag – EBI2 agonism counter-screen | shares compounds with EBI2 block | EBI2-expressing cells, agonist mode, luminescence, 60 min; 0% vehicle, 100% 7α,25-dihydroxycholesterol control | activation, % at 5 µM | 2,400 tested, under 10 active | AID 652000;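 active means activation of at least 50%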
bGal counter – beta-galactosidase inhibition counter-screen | shares compounds with EBI2 block | purified beta-galactosidase, luminescent Galacton Star, 15 min | inhibition, % at 5 µM | 2,400 tested, 1% active | AID 652176;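 active means replicate-average signal at least 3 plate SD below neutral wells, shown as high inhibition, flagging enzyme-inhibiting false positives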;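 further: 0% = DMSO wells with enzyme and 100% = wells lacking enzyme; higher means stronger loss of beta-gal luminescence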
Numbers without * were called inactive; · = no result shown.

SMILES | CXCR6 block | APJ antag | CCR6 antagonist | APJ ag | m5-HT2A agonist | EBI2 block | MOR ag counter | m5-HT2A ag conf | others
CS(=O)(=O)c1ccc(C(=O)OCC(=O)N2CCN(CCC3CCCCC3)CC2)cc1[N+](=O)[O-] | 54* | · | · | · | -6 | 48* | · | · | CXCR6 confirm=71*;EBI2 antag conf=54*;EBI2 ag=-1;bGal counter=-17
COC(=O)[C@@]1(Cc2ccc(F)cc2)[C@H]2c3cc(C(=O)N4CCCC4)n(Cc4ccc(C)o4)c3C[C@H]2CN1C(=O)c1ccccc1 | 11 | · | · | · | 1 | 28 | · | ·
O=C(/C=C/c1ccc([N+](=O)[O-])cc1)N1CCN(S(=O)(=O)c2ccccc2)CC1 | -12 | -6 | -8 | 4 | 18* | 90* | 0 | -4 | EBI2 antag conf=61*;EBI2 ag=-1;bGal counter=-13
COc1ccccc1/C=c1\sc2nc(-c3ccccc3OC)nn2c1=O | -3 | 22 | 1 | -2 | -2 | 23 | · | ·
COc1ccccc1N1CCN(C(=O)c2ccc3ncsc3c2)CC1 | 5 | · | 19 | · | -2 | 40 | · | ·
O=C(c1[nH]c(C(F)(F)F)nc1-c1ccccc1)N1CCN(c2ncc(C(F)(F)F)cc2Cl)CC1 | 4 | · | · | · | 11 | -4 | · | ·
Cc1ccc(C(C[N+](=O)[O-])n2nc(C)cc2C)cc1 (stereo not drawn) | 7 | -19 | 30 | 5 | 2 | -40 | · | ·
CCC1NC(=O)c2cc3ccccc3cc2-n2c1nc1cc(C)cc(C)c1c2=O (stereo not drawn) | 60* | · | · | · | 6 | 86* | · | · | CXCR6 confirm=7;EBI2 antag conf=69*;EBI2 ag=-1;bGal counter=-11
CCS(=O)(=O)c1ccc(-c2csc(-c3ccccc3)n2)c(Cl)c1Cl | 5 | -7 | 8 | 0 | 16* | 22 | 0 | 2
COc1ccc(-c2nc(C)ncc2-c2ccc(Cl)cc2)c(O)c1 | 6 | 16 | 12 | -3 | 3 | 54* | · | · | EBI2 antag conf=26;EBI2 ag=-1;bGal counter=-6
O=C(CSc1ccc2ccccc2n1)c1ccccc1 | 14 | -18 | 16 | -5 | 1 | -4 | · | ·
Cc1ccccc1OCCC(=O)N1CCN(S(=O)(=O)c2ccc(Br)cc2)CC1 | 6 | -4 | 10 | -1 | -3 | 44* | · | · | EBI2 antag conf=32;EBI2 ag=-1;bGal counter=-15
CC1(c2nnnn2-c2ccc3c(c2)OCCO3)CCC(=O)N1CCOc1ccccc1 (stereo not drawn) | 0 | · | · | · | 0 | -4 | · | ·
O=C1C2CC=CCC2C(=O)N1Cc1nnc(-c2ccccc2Br)o1 (stereo not drawn) | 0 | -1 | 4 | -1 | 4 | -7 | · | ·
COc1ccc(NC(=O)N2CCC(C(=O)c3ccc4c(c3)OCCO4)CC2)cc1 | 1 | -14 | 8 | -1 | 17* | 34 | -1 | -4
CC(C)c1nc2sc3c(=O)[nH]cnc3c2c2c1CCC2 | -8 | 2 | 3 | -1 | 2 | 3 | · | ·
CC(C)(COC(=O)c1ccccc1)N1CC2CCC(C1)O2 | -7 | · | 12 | · | -5 | 5 | · | ·
CCc1ccc2c(c1)NC(=O)C2(C)Cc1ccccc1OC (stereo not drawn) | -5 | · | · | · | 1 | -6 | · | ·
c1ccc(COc2ccc(Nc3ncnc4nc[nH]c34)cc2)cc1 | -15 | -2 | -8 | 0 | 17* | 3 | -1 | -7
CC1=C(C(=O)OCc2ccccc2)C(c2ccccc2Br)NC(=O)N1 (stereo not drawn) | -2 | -8 | -7 | -2 | 29* | -5 | 0 | 23*
COc1ccc(C[C@@H]2OC3(C=CC(=O)C=C3)O[C@H]2Cc2ccc(OC)cc2)cc1 | 83* | · | 107* | · | -5 | 88* | · | · | CXCR6 confirm=84*
COc1ccc(N2CC(C(=O)Nc3ccc(S(=O)(=O)N4CCCC4)cc3)CC2=O)cc1 (stereo not drawn) | 0 | 9 | 6 | 0 | 15* | 50* | -1 | -5 | EBI2 antag conf=17;EBI2 ag=0;bGal counter=-12
COc1ccccc1N1C(=O)CC(Sc2nccc(C)n2)C1=O (stereo not drawn) | -4 | 10 | 1 | -3 | 12 | -13 | · | ·
COc1ccccc1N1CCN(CC(=O)Nc2ccccc2C(=O)NCCc2ccccc2)CC1 | 15 | 20 | 22 | -3 | -5 | 3 | · | ·
O=C(/C=C/c1cccc([N+](=O)[O-])c1)c1ccc([N+](=O)[O-])o1 | 95* | · | 105* | · | 1 | 9 | · | · | CXCR6 confirm=98*
SMILES | CXCR6 block | APJ antag | CCR6 antagonist | APJ ag | m5-HT2A agonist | EBI2 block | MOR ag counter | m5-HT2A ag conf | others
COc1ccc([C@H]2CC(=O)C=C(c3ccc4c(c3)OCO4)C2)cc1 | -4 | 9 | 13 | -4 | 3 | 35 | · | ·
CC(C)(C)Nc1ncnc2sc(-c3ccccc3)cc12 | -16 | -9 | 2 | 4 | 23* | 73* | 0.5* | 5 | EBI2 antag conf=40;EBI2 ag=5;bGal counter=9
C[C@H](CO)N1C[C@H](C)[C@@H](CN(C)S(=O)(=O)c2ccccc2)Oc2ccc(NC(=O)CCC(F)(F)F)cc2C1=O | 1 | 7 | -5 | -2 | -10 | -12 | · | ·
O=[N+]([O-])c1ccc(N2CCOCC2)cc1O | 4 | -6 | 14 | -3 | -2 | 4 | · | ·
COc1ccc(/C=C/C(=O)Nc2ccc(-n3nncc3-c3ccccc3)cc2)cc1OC | -5 | 3 | 29 | 4 | -2 | 61* | · | · | EBI2 antag conf=21;EBI2 ag=-1;bGal counter=-9
CCOC(=O)[C@H]1[C@H]2COc3ccc(Cl)cc3[C@@H]2N2C(=O)c3ccc(C)cc3NC(=O)[C@@]12C | -3 | -6 | 11 | -5 | 15* | -3 | -1 | -3
CN(C)/C(=N\S(=O)(=O)c1ccc(Cl)cc1)c1ccc(F)cc1 | 43* | 11 | 5 | -2 | 2 | 11 | · | · | CXCR6 confirm=-2
CCOC(=O)N1CCN(S(=O)(=O)c2cccc3ccc(C)nc23)CC1 | 84* | 0 | -3 | 1 | -4 | -4 | · | · | CXCR6 confirm=15
CC(=O)c1ccc(N2CCN(C(=O)c3cc(-c4ccncc4)nc4ccc(Cl)cc34)CC2)cc1 | -25 | -30 | -2 | 18 | 15* | 45* | -1 | -3 | EBI2 antag conf=25;EBI2 ag=2;bGal counter=8
O=C(c1ccccc1F)N1CCN(c2ccccn2)CC1 | -1 | 10 | 14 | 0 | -2 | 6 | · | ·
Cc1nn(-c2nc3ccccc3[nH]2)c(=O)c2ccccc12 | 7 | · | 3 | · | 3 | 2 | · | ·
O=C(NC(=S)N(CCc1ccccc1)CCc1ccccc1)c1ccco1 | 39* | 23 | · | -1 | -6 | 2 | · | · | CXCR6 confirm=50*
O=C(NC(=S)Nc1cccc(O)c1)C1CCCCC1 | 6 | 5 | 8 | -4 | 3 | 4 | · | ·
